# CHRM4 antagonist: antagonists of human muscarinic M4 receptor (CHRM4). actives 0.73% (n = 360,000). CHO-hM4 cells, ACh EC80, Fluo-8 calcium fluorescence. AID 624125. inhibition, % at 3 µM. P08173;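 active = inhibition above its plate's cutoff, the mean inhibition of sample wells plus 3 SD, cut at about 27% in these data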;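 also: 0% = acetylcholine EC80 with DMSO and 100% = DMSO without agonist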
# CHRM5 agonist: CHRM5 agonism in calcium assay; activation, % at 3 µM; P08912; CHO-K1 hM5 cells, Fluo-8 calcium fluorescence; 0% DMSO wells, 100% maximal acetylcholine response; actives 0.19% (n = 360,000);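 active = activation above the run's mean over test compounds plus 3 SD, cut at about 23% in these data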;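 also: signal is peak over basal fluorescence ratio across the kinetic read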
# Target sequence (P08912 whole entry, looked up): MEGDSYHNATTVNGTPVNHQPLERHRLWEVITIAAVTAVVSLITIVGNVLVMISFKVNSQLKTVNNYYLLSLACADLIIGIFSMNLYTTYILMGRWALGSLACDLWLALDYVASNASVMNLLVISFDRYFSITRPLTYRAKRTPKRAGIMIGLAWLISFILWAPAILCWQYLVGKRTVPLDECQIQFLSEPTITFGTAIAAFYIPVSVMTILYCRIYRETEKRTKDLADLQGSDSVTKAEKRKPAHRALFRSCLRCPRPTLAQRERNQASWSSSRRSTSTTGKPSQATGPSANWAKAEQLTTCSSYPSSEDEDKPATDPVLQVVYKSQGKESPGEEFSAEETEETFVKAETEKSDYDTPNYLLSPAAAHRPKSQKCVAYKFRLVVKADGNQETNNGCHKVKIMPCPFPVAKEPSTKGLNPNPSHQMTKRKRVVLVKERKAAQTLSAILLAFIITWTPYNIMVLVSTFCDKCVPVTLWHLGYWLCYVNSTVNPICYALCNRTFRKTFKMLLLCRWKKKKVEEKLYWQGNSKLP
# M4 ag: agonists of human muscarinic M4 receptor (CHRM4). P08173. activation, % at 3 µM. CHO-K1 hM4/Gqi5, Fluo-8 calcium fluorescence; vehicle 0%, full acetylcholine response 100%. actives 0.14% (n = 360,000);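 active = activation above the run mean over all test wells plus 3 SD, cut at about 32% in these data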;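 also: peak over basal fluorescence ratio per well then scaled between controls; 0% = DMSO wells and 100% = acetylcholine at EC100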
# CHRM5 PAM: potentiates acetylcholine response at human M5 receptor; P08912; actives 0.3% (n = 360,000); CHO-K1 hM5, Fluo-8 calcium, ACh EC20 PAM; 0% = ACh EC20, 100% = ACh EC100; activation, % at 3 µM; AID 624038;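 active = activation above the run cutoff, the mean activation of all test compounds plus 3 SD, cut at about 18% in these data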
#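 System: CHO-K1 hM5 cells. Reagent: acetylcholine, EC20 level. Compound dosing: single dose, 3 µM nominal final test concentration. Timing: Post-acetylcholine fluorescence recording 140 s. Detection: Fluo-8 calcium fluorescence. Read-out: % activation, ACh-normalized. Benchmarks: ACh EC20 and EC100 wells. Repeats: singlicate, one well per test compound.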
# CHRM5 antagonist: antagonists of human muscarinic M5 receptor (CHRM5); inhibition, % at 3 µM; P08912; actives 0.59% (n = 360,000); AID 624040; CHO-hM5 cells, Fluo-8 calcium fluorescence, ACh EC80;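 active = inhibition above a per-plate cutoff, the mean of that plate's test compounds plus 3 SD, cut at about 27% in these data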;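 also: 0% = acetylcholine EC80 with DMSO and 100% = DMSO without agonist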
# M4 PAM: positive allosteric modulators of human muscarinic M4 receptor. AID 624126. P08173. activation, % at 3 µM. actives 0.4% (n = 360,000). CHO-K1 hM4/Gqi5, Fluo-8 calcium fluorescence, ACh EC20; 0% = ACh EC20, 100% = maximal ACh;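 active = activation above its plate's cutoff, the mean activation of sample wells plus 3 SD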
# Numbers without * were called inactive; ! = not active in a repeat. A selection: hits, their analogues and other compounds. The true share with any hit is near 1.8%.
SMILES,CHRM4 antagonist,CHRM5 agonist,M4 ag,CHRM5 PAM,CHRM5 antagonist,M4 PAM
Cc1nnsc1C(=O)NC1CCCc2c1cnn2-c1ccc(C(C)(C)C)cc1 (centres undefined),10,-2,13,-13,28*,-5
COc1ccc(C)cc1S(=O)(=O)N1CCN(C(=O)c2ncoc2-c2cccc(C)c2)CC1,-3,-6,6,-8,28*,-2
COc1ccc(Nc2c(CC(C)C)nc3nc(C)cc(C)n23)cc1,-31,1,-4,2,-6,17
NC1=NS(=O)(=O)NC1c1ccc(F)cc1 (centres undefined),1,-1,1,7,-4,7
COc1ccc(C(CNc2ccc(S(=O)(=O)N3CCCC3)cc2[N+](=O)[O-])N2CCCC2)cc1 (centres undefined),13,-5,3,-17,32*,-9
Cc1ccc2nc(-c3ccccc3)cc(C(=O)NCC(c3ccco3)N(C)C)c2c1 (centres undefined),-1,2,12,-17,1,-1
Cc1cccc(N/C(=N/S(=O)(=O)c2ccccc2)c2ccccc2)n1,-10,-5,1,2,-8,4
COc1ccc(NCc2ccc(OC)c(Cn3ccnc3)c2)c(OC)c1,1,-4,3,-12,5,-14
CCOC(=O)N1CCN(C(=O)c2ccc3c(c2)NC(=O)C(N2CCOCC2)S3)CC1 (centres undefined),-16,-2,2,19*,2,12
C=CCn1c(SCC(=O)Nc2cccnc2Cl)nnc1-c1ccc(Cl)cc1,22,8,1,26*,28*,16
C=CCn1c(=O)c(C(=O)Nc2ccccc2C)c(O)c2ccccc21,-16,8,0,27*,-17,-4
Cc1ccc(Cl)cc1NC(=O)CSc1sc2c(O)cc(=O)[nH]c2c1C#N,4,-4,1,-5,14,-1
CCC(C)(C(=O)Nc1c(C)cccc1C)N(C)C(=O)c1ccc2ccccc2n1 (centres undefined),37*,-3,1,2,6,15
COc1ccc(NC(=S)NNc2ccc([N+](=O)[O-])cc2S(=O)(=O)Nc2ccc(C)cc2C)cc1,3,0,8,-22,34*,-5
N#C/C(=C/c1ccccc1)C(=O)NCc1ccccc1,5,1,1,3,-9,-3
c1coc(Cn2c(SCc3nc4ccccc4[nH]3)nnc2-c2cnccn2)c1,6,1,3,-6,3,-1
COc1ccccc1NC(=O)c1ccc(NC(=O)COC(=O)C2(C)CC2(Cl)Cl)cc1 (centres undefined),8,2,16,-19,29*,-15
O=C1NC[C@H](c2ccccc2)OC(=O)[C@H](Cc2ccc(F)cc2)CC/C=C/C[C@H]1CC(=O)N(CCO)Cc1ccccc1,27*,2,18,-28,22,-2
CN(C)CCNc1nc(-c2ccccc2CO)c2sccc2n1,21,-4,1,-20,37*,-10
COc1ccc(NC(=O)CN(C)C(=O)CNC(=O)c2ccc(C)s2)cc1,0,-3,0,2,6,1
CC(C)CSC1=NSC2=NC(=O)/C(=C\c3coc4ccccc4c3=O)C(=N)N12,52*,168*,89*,-23,68*,-21
CSc1ccc2c(c1)C(N1CCN(C)CC1)Cc1ccc(F)cc1S2 (centres undefined),43*,-16,29,-30,29*,-16
COCCN(C(=O)c1cc(S(=O)(=O)N2CCCCC2)ccc1Cl)c1c(N)n(CC(C)C)c(=O)[nH]c1=O,-12,-1,1,-4,9,5
Cc1ccc(S(=O)(=O)N2CCN(C(=O)COC(=O)c3ccc(Cl)c(S(N)(=O)=O)c3)CC2)c(C)c1,3,-3,2,-2,5,-3
CCN1CCN(CCn2c(=S)[nH]c3cc4c(cc3c2=O)OCO4)CC1,6,-6,0,-19,29*,-8
COc1ccc(-c2cnc3c(NC=O)cc(-c4cccc(NS(C)(=O)=O)c4)cn23)cc1OC,-10,-2,2,-9,4,-4
Oc1cc2c(cc1O)[C@H]1c3ccc(O)c(O)c3OC[C@@]1(O)C2,6,2,0,4,5,0
COCCN(C(=O)COC(=O)/C=C/c1ccc2c(c1)OCO2)c1c(N)n(Cc2ccccc2)c(=O)[nH]c1=O,2,1,-1,1,4,3

# Bioassay records deposited in PubChem BioAssay by The Scripps Research Institute Molecular Screening Center.
